The source made the active and inactive calls.

In data set [1] the test system is MDA-MB-231. The data set can be described thus: Induction of apoptosis in human MDA-MB-231 cells assessed as PARP cleavage at 0.5 uM measured after 6 hrs by western blot assay relative to Di(1H-indol-3-yl)(4-(trifluoromethyl)phenyl)methylium methanesulfonate. It is filed as functional. An outline of the steps:
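MDA-MB-231 in DMEM with 10% FBS, 0.5 µM for 6 h, then PARP western blot with 1:1000 primary antibodies and ECL. Cleaved PARP/PARP band intensity ratio expressed relative to the reference methylium methanesulfonate, whose ratio was set to 1. Mean ± SD, n = 3.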

The nature of data set [2]: MRT(0 to t) in male/female Sprague-Dawley rat at 0.5 mg/kg, iv measured for 36 hrs by LC-MS/MS analysis. In kind it is ADME, organism-based. As to conditions: in vivo. An outline of the steps: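 Sprague-Dawley rats (200–220 g), four per route group (2 male, 2 female), given 0.5 mg/kg IV or 5 mg/kg orally in DMSO/T-80/H2O (1:5:94). Heparinized blood was sampled at 5 min–36 h after IV and at 0.5, 1, 3, 4, 6, 8, 10, 12, 24 and 36 h after oral dosing. Plasma was methanol (2% HCl)-precipitated with carbamazepine internal standard and quantified by LC-MS/MS. Parameters reported as mean ± SD.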

Data set [3] deals with HCT-116. The data set can be described thus: Induction of apoptosis in human HCT-116 cells assessed as PARP cleavage at 0.5 uM measured after 6 hrs by western blot assay. It is filed as functional, cell-based. An outline of the steps: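 Cells exposed to 0.5 µM for 6 h. Lysates resolved by SDS-PAGE and blotted to PVDF, blocked in 5% milk/TBST, probed with primary antibodies at 1:1000, ECL detection. Apoptosis scored as the densitometric ratio of cleaved PARP band to intact PARP band; mean ± SD, n = 3.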

Data set [4] can be described thus: Selectivity index, ratio of IC50 for human NCM460 cells to IC50 for human SW-620 cells.
Data set [5] can be described thus: Clearance in male/female Sprague-Dawley rat at 0.5 mg/kg, iv measured for 36 hrs by LC-MS/MS analysis. It is filed as ADME, organism-based. The settings on record: both, in vivo.
For data set [6], the system named is Mus musculus. The data set is described as follows: Antitumour activity against FVB/N mammary tumor MMTV-PyMT mouse model assessed as inhibition of tumour growth at 3 mg/kg, po administered daily for 14 days. It is filed as functional, organism-based. As to conditions: time 14.0 day. In short, it runs like this: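 Female MMTV-PyMT transgenic mice (FVB/N background), 12 weeks old, randomized n = 6 per group; daily oral gavage 3 mg/kg for 14 days. Dosing solution: DMSO stock diluted in normal saline with 5.0% (V/V) Tween-80 to 3 mg/mL. Tumours weighed at end; mean ± SD, Student's t-test versus untreated controls.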

Data set [7] is described as follows: Half life in male/female Sprague-Dawley rat at 5 mg/kg, po measured for 36 hrs by LC-MS/MS analysis. It is filed as ADME, organism-based. The settings on record: both, in vivo.
A short description of data set [8]: AUC (0 to t) in male/female Sprague-Dawley rat at 5 mg/kg, po measured for 36 hrs by LC-MS/MS analysis. More on the design: dose 5 mg/kg, time 36 hrs. In kind it is ADME, organism-based. As to conditions: both, in vivo. In short, it runs like this: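 Four Sprague-Dawley rats per route (2 male, 2 female; 200–220 g) received 0.5 mg/kg IV or 5 mg/kg PO in DMSO/Tween-80/water (1:5:94). Heparinized blood was taken at 5 min–36 h after IV dosing and at 0.5, 1, 3, 4, 6, 8, 10, 12, 24 and 36 h after oral dosing. Methanol (2% HCl) precipitation with carbamazepine internal standard preceded LC-MS/MS; values are mean ± SD.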

The subject of data set [9] is HCT-116. The data set is described as follows: Induction of apoptosis in human HCT-116 cells assessed as PARP cleavage at 0.5 uM measured after 6 hrs by western blot assay relative to Di(1H-indol-3-yl)(4-(trifluoromethyl)phenyl)methylium methanesulfonate. In kind it is functional. An outline of the steps:
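HCT116 cells grown in RPMI-1640 with 10% FBS, exposed to 0.5 μM compound for 6 h. Lysates run on SDS-PAGE and blotted for PARP and cleaved PARP (primary antibodies 1:1000, ECL detection). The cleaved-PARP/PARP band intensity ratio was expressed relative to the reference compound set to 1. Mean ± SD, n = 3.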
On the technique in general: A western blot detects proteins with antibodies after separation by electrophoresis.

A short description of data set [10]: MRT(0 to t) in female Sprague-Dawley rat at 0.5 mg/kg, iv measured for 36 hrs by LC-MS/MS analysis. In kind it is ADME, organism-based. The settings on record: in vivo.
Data set [11] can be described thus: Clearance in female Sprague-Dawley rat at 0.5 mg/kg, iv measured for 36 hrs by LC-MS/MS analysis. In kind it is ADME, organism-based. As to conditions: in vivo.
A short description of data set [12]: Clearance in male Sprague-Dawley rat at 0.5 mg/kg, iv measured for 36 hrs by LC-MS/MS analysis. It is filed as ADME, organism-based. As to conditions: in vivo.
A short description of data set [13]: Tmax in female Sprague-Dawley rat at 5 mg/kg, po measured for 36 hrs by LC-MS/MS analysis. It is filed as ADME, organism-based. The settings on record: in vivo. An outline of the steps: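 Sprague-Dawley rats (200–220 g), three males and three females per route group. Dosed 5 mg/kg orally or 0.5 mg/kg IV as a solution in DMSO/T-80/H2O (1:5:94 by volume). Heparinized blood was drawn from 5 min to 36 h after IV and 1–36 h after oral dosing. Plasma was protein-precipitated with methanol (2% HCl) plus carbamazepine internal standard and assayed by LC-MS/MS. Parameters were taken from concentration-time data; n = 3 per sex, mean ± SD.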

As for `CS(=O)(=O)[O-].Cn1cc([C+](c2ccc(C(F)(F)F)cc2)c2c[nH]c3ccccc23)c2ccccc21`, the entries for the “fold change (FC)” value in data set [1] and in data set [9] were 8.93 and 13.54, respectively. Besides, the mean residence time (MRT) in data set [2] came out at 0.56 h. Further, the result in data set [3] and in data set [6] was Active. The “Ratio IC50” value in data set [4] was found to be 50. The compound further had a clearance in data set [5] of 17 mL/min/kg. For the same compound, in data set [7], the half-life was 4.49 h. The compound further displayed an AUC(0-t) at 36 h in [8] of 734 ng·h/mL.

In data set [10], `CS(=O)(=O)[O-].FC(F)(F)c1ccc([C+](c2c[nH]c3ccccc23)c2c[nH]c3ccccc23)cc1` yielded a mean residence time MRT of 3.59 h. This compound also displayed a CL in [11] of 4.67 mL/min/kg. In addition, the clearance in [12] was 7.5 mL/min/kg. Further, the Tmax in [13] came out at 5.33 h.

One may read the MRT as the average time that molecules of a dose stay in the body. In general, clearance refers to the volume of plasma or blood freed of the substance per unit of time. Usually half-life stands for the time needed for the level to fall by half in the phase considered. Low readings indicate rapid decline, high ones slow decline. As a reminder, the AUC(0-t) is the area under the concentration-time curve up to a stated or last time point. The Tmax is the time at which the peak concentration occurs.

Values taken from ChEMBL document CHEMBL4819003, “Optimization of novel oxidative DIMs as Nur77 modulators of the Nur77-Bcl-2 apoptotic pathway” (Eur J Med Chem, 2021).
